Tests used:
K562 [1] = experiment: Antiproliferative activity against human K562 cells; format: functional, cell-based
In short: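 K562 cells were seeded at 30,000 cells/mL in medium with 10% FBS, penicillin and streptomycin. They were cultured with or without test compounds at the indicated concentrations. Cell number per mL was counted with a Coulter counter on different days after culture set-up.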

K562 [2] = experiment: Induction of erythroid differentiation in human K562 cells assessed as benzidine-positive cells after 6 days; format: functional; set-up: concentration or dose not given beside the values
In short: (§1)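 K562 cells were seeded at 30,000 cells/mL in medium with 10% FBS and antibiotics, then exposed to compounds at the indicated concentrations for a 6-day induction period. Hemoglobin-containing cells were scored by benzidine staining and expressed as % benzidine-positive cells. Values are mean ± SD of three independent experiments.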

K562 [3] = experiment: Induction of erythroid differentiation in human K562 cells assessed as benzidine-positive cells at 5 mM after 6 days; format: functional; in short: as §1
K562 [4] = experiment: Induction of erythroid differentiation in human K562 cells assessed as benzidine-positive cells at 1 mM after 6 days; format: functional; in short: as §1
K562 [5] = experiment: Induction of erythroid differentiation in human K562 cells assessed as benzidine-positive cells at 0.1 mM after 6 days; format: functional; in short: as §1
K562 [6] = experiment: Induction of erythroid differentiation in human K562 cells assessed as benzidine-positive cells at 0.75 mM after 6 days; format: functional
In short: (§2)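 Erythroid induction was measured with compound combined with a sub-optimal concentration of ara-C. K562 cells were seeded at 30,000 cells/mL in medium with 10% FBS and antibiotics and co-treated for 6 days. Read-out was % benzidine-positive (hemoglobin-containing) cells, given as mean ± SD of three independent experiments.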

K562 [7] = experiment: Induction of erythroid differentiation in human K562 cells assessed as benzidine-positive cells at 500 mM after 6 days; format: functional; conditions: in the assay text read “500 nM” for “500 mM”; in short: as §1
K562 [8] = experiment: Induction of erythroid differentiation in human K562 cells assessed as benzidine-positive cells at 8 mM after 6 days; format: functional; in short: as §2
K562 [9] = experiment: Induction of erythroid differentiation in human K562 cells assessed as benzidine-positive cells at 20 mM after 6 days; format: functional; in short: as §1
K562 [10] = experiment: Induction of erythroid differentiation in human K562 cells assessed as benzidine-positive cells at 0.5 mM after 6 days; format: functional; in short: as §1

| Structure (SMILES) | IC50 (K562 [1]) [mM] | Activity (K562 [2]) [%] | other results |
| --- | --- | --- | --- |
| CO[C@H]1C[C@@H]2CC[C@@H](C)[C@@](O)(O2)C(=O)C(=O)N2CCCC[C@H]2C(=O)O[C@H]([C@H](C)C[C@@H]2CC[C@@H](O)[C@H](OC)C2)CC(=O)[C@H](C)/C=C(\C)[C@@H](O)[C@@H](OC)C(=O)[C@H](C)C[C@H](C)/C=C/C=C/C=C/1C [SIROLIMUS] | 1 | 75.5 | – |
| CC1(C)O[C@H]2O[C@H]([C@H](O)CO)[C@H](NC(=O)C(C)(C)C)[C@H]2O1 | – | – | Activity (K562 [3]): 68% |
| CCC(=O)N[C@H]1[C@H]2OC(C)(C)O[C@H]2O[C@@H]1[C@H]1COC(C)(C)O1 | 7.5 | 19 | – |
| COc1cccc(CC(=O)N[C@H]2[C@H]3OC(C)(C)O[C@H]3O[C@@H]2[C@H]2COC(C)(C)O2)c1 | – | – | Activity (K562 [4]): 43% |
| CC1(C)O[C@H]2O[C@H]([C@H](O)CO)[C@@H](NC(=O)c3ccc(-c4ccccc4)cc3)[C@H]2O1 | – | – | Activity (K562 [5]): 33% |
| CO[C@H](C(=O)[C@@H](O)[C@@H](C)O)[C@@H]1Cc2cc3cc(O[C@H]4C[C@@H](O[C@@H]5C[C@@H](O)[C@H](O)[C@@H](C)O5)[C@H](O)[C@@H](C)O4)c(C)c(O)c3c(O)c2C(=O)[C@H]1O[C@H]1C[C@@H](O[C@@H]2C[C@@H](O)[C@@H](O[C@@H]3C[C@](C)(O)[C@H](O)[C@@H](C)O3)[C@@H](C)O2)[C@H](O)[C@@H](C)O1 [PLICAMYCIN] | 0.0001 | 86 | – |
| CC1(C)O[C@H]2O[C@H]([C@H]3COC(C)(C)O3)[C@@H](NC(=O)CCc3ccccc3)[C@H]2O1 | – | – | Activity (K562 [6]): 49% |
| CO[C@@H]1O[C@H](CNC(=O)C2CC2)[C@@H]2OC(C)(C)O[C@@H]2[C@H]1O | 0.25 | 27 | – |
| CC#CC(=O)N[C@@H]1[C@H]2OC(C)(C)O[C@H]2O[C@@H]1[C@H]1COC(C)(C)O1 | 0.5 | 19 | – |
| Nc1ccn([C@@H]2O[C@H](CO)[C@@H](O)[C@@H]2O)c(=O)n1 [CYTARABINE] | – | 78 | Activity (K562 [7]): 22% |
| CCCCCC(=O)N[C@@H]1[C@H]2OC(C)(C)O[C@H]2O[C@@H]1[C@H](O)CO | 10 | 28 | – |
| CCCC(=O)NC[C@H]1O[C@H](OC)[C@H](O)[C@H]2OC(C)(C)O[C@H]21 | 0.1 | 18 | – |
| CC(C)(C)CC(=O)N[C@@H]1[C@H]2OC(C)(C)O[C@H]2O[C@@H]1[C@H](O)CO | 5 | 15 | – |
| CC(C)C(=O)N[C@H]1[C@H]2OC(C)(C)O[C@H]2O[C@@H]1[C@H](O)CO | – | – | Activity (K562 [8]): 66% |
| CC1(C)O[C@H]2O[C@H]([C@H]3COC(C)(C)O3)[C@@H](NC(=O)C3CCCC3)[C@H]2O1 | 1 | 21 | – |
| CC(C)CC(=O)N[C@@H]1[C@H]2OC(C)(C)O[C@H]2O[C@@H]1[C@H](O)CO | 5 | 25 | – |
| CCC(=O)N[C@@H]1[C@H]2OC(C)(C)O[C@H]2O[C@@H]1[C@H](O)CO | 30 | 20 | – |
| CCCC(=O)N[C@H]1[C@H]2OC(C)(C)O[C@H]2O[C@@H]1[C@H](O)CO | 20 | 20 | Activity (K562 [9]): 40% |
| COc1ccc(OC)c(CC(=O)N[C@H]2[C@H]3OC(C)(C)O[C@H]3O[C@@H]2[C@H]2COC(C)(C)O2)c1 | – | – | Activity (K562 [10]): 50% |
| CC1(C)O[C@H]2O[C@H]([C@H](O)CO)[C@@H](NC(=O)C(C)(C)C)[C@H]2O1 | 20 | 25 | Activity (K562 [9]): 40% |
| COc1ccc(C(=O)N[C@H]2[C@H]3OC(C)(C)O[C@H]3O[C@@H]2[C@H](O)CO)cc1 | 2.5 | 24 | – |
| CCCCC(=O)N[C@@H]1[C@H]2OC(C)(C)O[C@H]2O[C@@H]1[C@H](O)CO | 5 | 18 | – |
| CCCC(=O)N[C@@H]1[C@H]2OC(C)(C)O[C@H]2O[C@@H]1[C@H](O)CO | 0.5 | 20 | Activity (K562 [10]): 35% |
| CCCC(=O)O [BUTYRIC ACID] | 2 | 32.5 | – |
